Published values of several laboratories.
Each line is one published result; the experiments were not run side by side.
Target: 5'-AMP-activated protein kinase catalytic subunit alpha-1 (PRKAA1, Homo sapiens, UniProt Q13131)

Cc1ncc([N+](=O)[O-])n1C(=NO)c1ccccc1C(F)(F)F  inhibition (enzyme activity; inhibitor; 10 µM): 7.33%
FC(F)(F)Oc1cccc(-c2cnc3ccc(-c4ccncc4)nn23)c1  activity vs control (enzyme activity; inhibitor; radiometric; 1 µM): 81%
C=CC(=O)Nc1cc(Nc2nccc(Nc3cc(Cl)c(F)cc3C(C)(C)O)n2)c(OC)cc1N1CC[C@@H](N(C)C)C1  inhibition (enzyme activity; inhibitor; 1 µM): -6%
CCCCNc1ncc2c(-c3ccc(F)cc3)nn(C[C@H]3CC[C@H](N)CC3)c2n1  inhibition (target engagement in cells; inhibitor; chemoproteomics; 20 mM): 22.8%
O=C(Nc1cccnn1)N1CC(C/C=C/c2cncc(Oc3ccc(C(F)(F)F)cn3)n2)C1  remaining binding (cell-free assay; competition with immobilised ligand; 1 µM): 100%
CN1CC(Oc2cnc(C#N)cc2-c2ccn3nc(NC(=O)C4CC4)cc3c2)C1  inhibition (enzyme activity; inhibitor; 1 µM): 5%
Cc1ccc(C(=O)Nc2ccc(CN3CCN(C)CC3)c(C(F)(F)F)c2)cc1C#Cc1cnc2cccnn12  remaining activity (enzyme activity; 23.5 nM): 73%
CCN1CCN(Cc2ccc(NC(=O)c3ccc(C)c(Oc4ccnc5[nH]ccc45)c3)cc2C(F)(F)F)CC1  inhibition (target engagement in cells; inhibitor; chemoproteomics; Huh-7; 1 µM): -32.8%
CCc1ccccc1C(=O)Nc1n[nH]c2c(C)c(F)c(C3C(C#N)=C(C)N(C)C(C)=C3C#N)cc12  remaining binding (cell-free assay; competition with immobilised ligand; 1 µM): 7.5%
COc1cccc2c(NCc3ccccc3)nc(-n3c(N)nc4ccccc43)nc12  inhibition (target engagement in cells; inhibitor; chemoproteomics; 20 mM): 8.3%
CC(C)(C)c1nc(-c2cccc(NS(=O)(=O)c3c(F)cccc3F)c2F)c(-c2ccnc(N)n2)s1  remaining activity (enzyme activity; inhibitor; radiometric; 1 µM): 49%
Nc1cnc(N2CCc3cc(S(=O)(=O)Nc4c(F)cc(Cl)cc4F)cc(N4CCCC4=O)c32)nc1  remaining binding (cell-free assay; competition with immobilised ligand; 1 µM): 100%
Nc1ncnc2occ(-c3ccc(NC(=O)Nc4cc(C(F)(F)F)ccc4F)cc3)c12  remaining signal (cell-free assay; 20 µM): 5.3%
CC(C)(C)c1nc2c(s1)c1nc(N)ncc1c1ccc(NS(=O)(=O)c3c(F)cccc3F)c(F)c12  remaining activity (enzyme activity; inhibitor; radiometric; 1 µM): 81%
